Results reported in ChEMBL document CHEMBL1914355, “Discovery of new orally active prostaglandin D2 receptor antagonists” (Bioorg Med Chem, 2011).
In brackets after ≈: the same amount, converted by molar mass. Blank lines part the entries; values can stand above or below the compound they belong to.

Tests used:
Prostacyclin receptor = Prostacyclin receptor (Homo sapiens, UniProt P43119); assay: Displacement of [3H]Iloprost from human prostanoid IP receptor expressed in CHO cells after 30 mins by liquid scintillation counting; format: cell-based
Prostacyclin receptor, sequence (P43119 whole entry): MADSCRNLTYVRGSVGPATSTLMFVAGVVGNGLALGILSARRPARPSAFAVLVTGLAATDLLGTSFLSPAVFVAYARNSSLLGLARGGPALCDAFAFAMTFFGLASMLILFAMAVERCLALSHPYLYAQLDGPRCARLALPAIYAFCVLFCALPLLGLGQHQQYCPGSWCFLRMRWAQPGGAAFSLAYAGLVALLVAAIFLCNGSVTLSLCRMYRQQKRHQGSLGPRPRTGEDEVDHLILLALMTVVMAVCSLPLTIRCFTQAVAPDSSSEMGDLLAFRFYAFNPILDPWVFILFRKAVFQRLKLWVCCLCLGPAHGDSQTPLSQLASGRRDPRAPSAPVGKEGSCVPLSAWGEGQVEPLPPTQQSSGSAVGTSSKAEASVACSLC
Outline: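 Membranes from CHO cells stably expressing hIP were incubated with 5.0 nM [³H]iloprost and graded compound concentrations in 50 mM Tris-HCl (1 mM EDTA, 10 mM MgCl₂, pH 7.5) for 30 min at room temperature. Filters (GF/B) were washed with ice-cold Tris/NaCl pH 7.5, dried 60 min at 60 °C, and counted. Nonspecific binding used excess unlabeled iloprost. Ki = IC50/(1+[L]/Kd).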

[1] = target: T1, Prostaglandin D2 receptor (Mus musculus, UniProt P70263); assay: Antagonist activity at mouse prostanoid DP receptor expressed in CHO cells assessed as inhibition of PGD2-induced intracellular cAMP production after 10 mins by enzyme immunoassay; format: functional, cell-based
T1 sequence (P70263 whole entry): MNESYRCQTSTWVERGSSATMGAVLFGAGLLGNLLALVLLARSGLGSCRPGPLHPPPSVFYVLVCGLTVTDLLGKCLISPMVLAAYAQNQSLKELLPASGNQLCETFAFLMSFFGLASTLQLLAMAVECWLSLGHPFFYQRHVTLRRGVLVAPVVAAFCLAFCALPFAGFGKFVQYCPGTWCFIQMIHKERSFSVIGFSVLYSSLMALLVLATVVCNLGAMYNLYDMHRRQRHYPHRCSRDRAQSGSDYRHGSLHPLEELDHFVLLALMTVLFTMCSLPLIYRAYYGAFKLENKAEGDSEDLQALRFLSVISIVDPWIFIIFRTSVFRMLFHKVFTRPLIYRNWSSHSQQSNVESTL
Outline: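 CHO cells expressing mDP seeded at 1 × 10⁵ cells/well and grown 2 days. They were rinsed and preincubated ~10 min at 37 °C in MEM with 2 µM diclofenac, then ~10 min in assay medium (MEM, 0.1% BSA, 1 mM IBMX, 2 µM diclofenac). Compound plus 10 nM PGD₂ was added for 10 min at 37 °C. TCA stop, tri-n-octylamine/chloroform extraction, cAMP by EIA. IC50 taken from % of maximal cAMP rise without compound.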

[2] = target: T2, Prostaglandin D2 receptor (Homo sapiens, UniProt Q13258); assay: Antagonist activity at prostanoid DP receptor in human platelet rich plasma assessed as inhibition of PGD2-induced intracellular cAMP production after 10 mins by enzyme immunoassay; format: functional, cell-based; settings: in the assay text read “after 15 mins” for “after 10 mins”
T2 sequence (Q13258 whole entry): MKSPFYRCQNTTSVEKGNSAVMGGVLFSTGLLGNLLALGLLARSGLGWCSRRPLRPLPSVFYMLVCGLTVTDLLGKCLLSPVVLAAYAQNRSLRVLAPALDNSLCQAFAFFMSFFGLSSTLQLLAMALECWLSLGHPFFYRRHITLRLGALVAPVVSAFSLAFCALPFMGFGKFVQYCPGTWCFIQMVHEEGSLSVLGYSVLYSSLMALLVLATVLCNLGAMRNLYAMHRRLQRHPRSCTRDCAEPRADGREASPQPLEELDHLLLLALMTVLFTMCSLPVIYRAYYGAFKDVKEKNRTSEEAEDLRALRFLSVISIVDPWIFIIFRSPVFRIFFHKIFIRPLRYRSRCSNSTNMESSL
Outline: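 Human PRP with EDTA (~10 mmol/L) was spun at 1500 G for 15 min. Platelets were resuspended in PPP at 5.0 × 10⁵/µL with IBMX (8 mmol/L final) and an EP3 antagonist, then held 5 min at 37 °C. Compound was added for 10 min at 37 °C, then PGD₂ (3 µmol/L final) for 15 min. TCA stop, tri-n-octylamine extraction, cAMP EIA. IC50 derived from inhibition ratio.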

[3] = AUC (0 to infinity) in rat at 1 mg/kg, iv administered as single dose; format: ADME, organism-based; design: time infinity, dose 1 mg/kg, route intravenous; settings: plasma
Outline: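 Single IV dose of 1 mg/kg to fasted male rats (n = 3). Vehicle: 30% HP-b-CD containing 5% DMSO with NaHCO3 (1 eq). Jugular vein blood taken in heparinized syringe pre-dose and at 5, 15, 30 min and 1, 2, 4, 6, 8, 24 h. Plasma obtained by centrifugation at 4 °C and stored at -80 °C. AUC derived from the plasma concentration–time course.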

[4] = Cmax in rat at 1 mg/kg, po administered as single dose; settings: in vivo
Cavia porcellus [5] = assay: Inhibition of PGD2-induced vascular permeability in Hartley guinea pig conjunctiva at 0.1 mg/kg, po administered 1 hr before antigen challenge measured after 30 mins; format: functional
Outline: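 Guinea pigs (n = 8) were dosed orally 1 h before topical PGD₂ challenge (20 µL/eye). 5% Evans blue (1 mL/kg iv) was given immediately after challenge. After 30 min the conjunctiva was excised and dye extracted in DMF at 37 °C, with absorbance read at 620 nm. Dunnett's test versus control.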

[6] = target: T1, Prostaglandin D2 receptor; assay: Displacement of [3H]-PGD2 from mouse DP receptor expressed in CHO cells after 20 mins by liquid scintillation counting; format: cell-based
Outline: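 CHO-mDP membranes were incubated with 2.5 nM [³H]PGD₂ and graded compound concentrations in 25 mM HEPES-NaOH (1 mM EDTA, 5 mM MgCl₂, 10 mM MnCl₂, pH 7.4) for 20 min at room temperature. Bound ligand was collected on GF/B filters and washed with ice-cold Tris/NaCl/0.01% BSA, pH 7.4. Nonspecific binding was defined with excess unlabeled PGD₂. IC50 came from the regression curve; Ki = IC50/(1+[L]/Kd).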

[7] = Half life in rat at 1 mg/kg, po administered as single dose; format: ADME, organism-based; design: dose 1 mg/kg, route oral; settings: in vivo
Outline: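 Fasted male rats (n = 3) received a single oral 1 mg/kg dose in 0.5% methylcellulose. Jugular blood was drawn into heparin before dosing and at 15, 30 min and 1, 2, 4, 6, 8, 24 h. Plasma was separated at 4 °C. Parameters came from the plasma concentration-time course.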

[8] = Total clearance in rat at 1 mg/kg, iv administered as single dose; format: ADME, organism-based; design: dose 1 mg/kg, route intravenous; settings: in vivo
Outline: (§1)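 Fasted male rats (n = 3) received a single 1 mg/kg iv dose in 30% HP-β-CD with 5% DMSO and 1 eq NaHCO₃. Jugular blood was drawn into heparin before dosing and at 5, 15, 30 min and 1, 2, 4, 6, 8, 24 h. Plasma was obtained by centrifugation at 4 °C. Parameters came from the plasma concentration-time course.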

[9] = Oral bioavailability in rat at 1 mg/kg administered as single dose; format: ADME, organism-based; settings: in vivo
Outline: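 Fasted male rats (n = 3) were given 1 mg/kg orally in 0.5% methylcellulose and 1 mg/kg iv in 30% HP-β-CD/5% DMSO/NaHCO₃, each as a single dose. Plasma from serial jugular samples was analysed. Bioavailability was derived from oral versus iv exposure, corrected for dose (D_po, D_iv).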

Cavia porcellus [10] = assay: Inhibition of OVA-induced vascular permeability in Hartley guinea pig conjunctiva at 1 mg/kg, po administered 1 hr before antigen challenge measured after 30 mins; format: functional
Outline: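 Male Hartley guinea pigs were sensitized ip with OVA (1 mg) plus inactivated B. pertussis. Two weeks later they were challenged topically with OVA (1%, 20 µL/eye), followed at once by Evans blue (20 mg/kg iv). Compound was given orally 1 h before challenge (n = 7). After 30 min the conjunctiva was removed, dye was extracted in DMF at 37 °C, and A620 was read against a standard curve. Dunnett's test was used.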

[11] = AUC (0 to infinity) in rat at 1 mg/kg, po administered as single dose; format: ADME, organism-based; design: time infinity, dose 1 mg/kg, route oral; settings: plasma
Outline: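 Fasted male rats (n = 3) given a single oral dose of 1 mg/kg in 0.5% MC. Heparinized jugular vein blood sampled pre-dose and at 15, 30 min and 1, 2, 4, 6, 8, 24 h. Plasma separated by centrifugation at 4 °C and kept at -80 °C. AUC derived from the plasma concentration–time profile.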

[12] = Kinetic solubility of the compound; format: physicochemical; settings: read-out: Kinetic_solubility
[13] = Volume of distribution at steady state in rat at 1 mg/kg, iv administered as single dose; format: ADME, organism-based; design: dose 1 mg/kg, route intravenous; settings: in vivo, read-out: Vdss; outline: as §1
[14] = Half life in rat at 1 mg/kg, iv administered as single dose; format: ADME, organism-based; design: dose 1 mg/kg, route intravenous; settings: in vivo; outline: as §1

Compound: Cc1cc(OC[C@@H]2COc3ccccc32)cc(C)c1C(=O)Nc1cc(CC(=O)O)ccc1Cl
Ki (Prostacyclin receptor): > 10 µM
IC50 [1]: 0.0015 µM

Compound: Cc1cc(C(=O)Nc2cc(C(C)(C)C(=O)O)ccc2Cl)c(C)cc1OC[C@@H]1CN(C)c2ccccc2O1
Ki (Prostacyclin receptor): 3.3 µM
IC50 [2]: 0.032 µM
IC50 [1]: 0.043 µM

Compound: Cc1cc(C(=O)Nc2cccc(CC(=O)O)c2)c(C)cc1OC[C@@H]1CN(C)c2ccccc2O1
Ki (Prostacyclin receptor): > 10 µM
IC50 [1]: 0.028 µM

Compound: CN1C[C@@H](COc2ccc(C(=O)Nc3cc(CC(=O)O)ccc3Cl)c(Cl)c2)Oc2ccccc21
IC50 [2]: > 0.05 µM

Compound: Cc1cc(OC[C@@H]2Cc3ccccc3O2)cc(C)c1C(=O)Nc1cc(CC(=O)O)ccc1Cl
Ki (Prostacyclin receptor): > 10 µM
IC50 [1]: 0.014 µM

Compound: Cc1cc(OC[C@@H]2COc3ccccc3O2)cc(C)c1C(=O)Nc1cc(CC(=O)O)ccc1Cl
Ki (Prostacyclin receptor): > 10 µM
IC50 [1]: 0.0043 µM

Compound: Cc1cc2c(CC(=O)O)cccc2n1C(=O)c1ccc(OC[C@@H]2CN(C)c3ccccc3O2)cc1
inhibition in vivo at 0.1 mg/kg (Cavia porcellus [5]): 67%
IC50 [2]: 0.057 µM
solubility kinetic [12]: 8.2 µg/mL (≈ 17.4 µM)

Compound: CN1C[C@@H](COc2ccc(C(=O)n3ccc4c(CC(=O)O)cccc43)cc2)Oc2ccccc21
Ki (Prostacyclin receptor): 2.5 µM
Ki [6]: 1.7 µM

Compound: Cc1ccc2c(c1)[C@H](COc1cc(C)c(C(=O)Nc3cc(CC(=O)O)ccc3Cl)c(C)c1)CO2
Ki (Prostacyclin receptor): > 10 µM
IC50 [1]: 0.024 µM

Compound: Cc1cc(C(=O)Nc2cc(CC(=O)O)ccc2Cl)c(C)cc1OC[C@@H]1CN(C)c2ccccc2O1
Ki (Prostacyclin receptor): 1.8 µM
solubility kinetic [12]: 17 µg/mL (≈ 34.3 µM)
IC50 [1]: 0.0051 µM

Compound: CN1C[C@@H](COc2ccc(C(=O)Nc3cccc(CC(=O)O)c3)c(Cl)c2)Oc2ccccc21
Ki (Prostacyclin receptor): 2.7 µM

Compound: Cc1ccc(CC(=O)O)cc1NC(=O)c1c(C)cc(OC[C@@H]2CN(C)c3ccccc3O2)cc1C
Ki (Prostacyclin receptor): > 10 µM
IC50 [1]: 0.0048 µM

Compound: Cc1cc(OCC2Oc3ccccc3O2)cc(C)c1C(=O)Nc1cc(CC(=O)O)ccc1Cl
Ki (Prostacyclin receptor): > 10 µM
IC50 [1]: 0.027 µM

Now from value to compound, other results behind:

Ki (Prostacyclin receptor): 2.6 µM
IC50 [1]: 0.0057 µM
Compound: Cc1ccc(CC(=O)O)cc1NC(=O)c1cc(C)c(OC[C@@H]2CN(C)c3ccccc3O2)cc1C

Ki (Prostacyclin receptor): 5.2 µM
IC50 [1]: 0.012 µM
Compound: Cc1ccc(CC(=O)O)cc1NC(=O)c1ccc(OC[C@@H]2CN(C)c3ccccc3O2)c(C)c1C

Ki (Prostacyclin receptor): > 10 µM
Compound: Cc1cc(OC[C@@H]2CN(C)c3ccccc3O2)ccc1C(=O)Nc1cc(CC(=O)O)ccc1F

Ki (Prostacyclin receptor): > 10 µM
IC50 [1]: 0.0035 µM
Compound: Cc1cc(OC[C@@H]2CN(C)c3ccccc3O2)cc(C)c1C(=O)Nc1cccc(CC(=O)O)c1

AUC(0-inf) [3]: 11300 ng·h/mL
Cmax [4]: 930 ng/mL
Ki (Prostacyclin receptor): > 10 µM
Ki [6]: 0.0064 µM
half-life [7]: 5.8 h
clearance [8]: 1.6 mL/min/kg
bioavailability [9]: 72%
IC50 [2]: 0.0044 µM
AUC(0-inf) [11]: 8120 ng·h/mL
solubility kinetic [12]: 407 µg/mL (≈ 822 µM)
Vd [13]: 0.622 L/kg
IC50 [1]: 0.0076 µM
half-life [14]: 6.2 h
Compound: Cc1cc(OC[C@@H]2CN(C)c3ccccc3O2)cc(C)c1C(=O)Nc1cc(CC(=O)O)ccc1Cl
inhibition in vivo at 0.1 mg/kg (Cavia porcellus [5]): 55%
inhibition in vivo at 1 mg/kg (Cavia porcellus [10]): 46%

Ki (Prostacyclin receptor): 1.4 µM
Compound: Cc1ccc(CC(=O)O)cc1NC(=O)c1ccc(OC[C@@H]2CN(C)c3ccccc3O2)cc1Cl

Ki (Prostacyclin receptor): > 10 µM
IC50 [1]: 0.022 µM
Compound: Cc1c(OC[C@@H]2CN(C)c3ccccc3O2)ccc(C(=O)Nc2cccc(CC(=O)O)c2)c1C

Ki (Prostacyclin receptor): 1.8 µM
solubility kinetic [12]: 129 µg/mL (≈ 268 µM)
Compound: Cc1cc(OC[C@@H]2CN(C)c3ccccc3O2)ccc1C(=O)Nc1cc(CC(=O)O)ccc1Cl

Ki (Prostacyclin receptor): > 10 µM
solubility kinetic [12]: 321 µg/mL (≈ 616 µM)
IC50 [1]: 0.001 µM
Compound: Cc1cc(OC[C@@H]2CN(C)c3ccccc3O2)cc(C)c1C(=O)Nc1cc(C2(C(=O)O)CC2)ccc1Cl

Ki (Prostacyclin receptor): 3.5 µM
Ki [6]: 0.028 µM
IC50 [1]: 0.054 µM
Compound: Cc1c(OC[C@@H]2CN(C)c3ccccc3O2)ccc(C(=O)Nc2cc(CC(=O)O)ccc2Cl)c1C

Ki (Prostacyclin receptor): 3.3 µM
IC50 [2]: 0.28 µM
solubility kinetic [12]: 139 µg/mL (≈ 263 µM)
IC50 [1]: 0.007 µM
Compound: CN1C[C@@H](COc2ccc(C(=O)Nc3cc(C(C)(C)C(=O)O)ccc3Cl)c(Cl)c2)Oc2ccccc21

Ki (Prostacyclin receptor): 0.52 µM
IC50 [1]: 0.014 µM
Compound: CN1C[C@@H](COc2ccc(C(=O)Nc3cc(C(F)(F)C(=O)O)ccc3Cl)c(Cl)c2)Oc2ccccc21

Ki (Prostacyclin receptor): 1.7 µM
IC50 [2]: 0.019 µM
IC50 [1]: 0.026 µM
Compound: Cc1cc(C(=O)Nc2cc(C3(C(=O)O)CC3)ccc2Cl)c(C)cc1OC[C@@H]1CN(C)c2ccccc2O1
